Active and inactive are the calls of the source. No cut-off for these calls is given here.
Tests used:
[1] = target: T1, Type-1 angiotensin II receptor (Oryctolagus cuniculus, UniProt P34976); assay: Antagonist activity at angiotensin 2 receptor type 1 in New Zealand White rabbit descending thoracic aorta rings assessed as inhibition of angiotensin 2-induced contraction preincubated for 30 mins prior angiotensin 2 challenge; type: functional, tissue-based
T1 sequence (P34976 whole entry): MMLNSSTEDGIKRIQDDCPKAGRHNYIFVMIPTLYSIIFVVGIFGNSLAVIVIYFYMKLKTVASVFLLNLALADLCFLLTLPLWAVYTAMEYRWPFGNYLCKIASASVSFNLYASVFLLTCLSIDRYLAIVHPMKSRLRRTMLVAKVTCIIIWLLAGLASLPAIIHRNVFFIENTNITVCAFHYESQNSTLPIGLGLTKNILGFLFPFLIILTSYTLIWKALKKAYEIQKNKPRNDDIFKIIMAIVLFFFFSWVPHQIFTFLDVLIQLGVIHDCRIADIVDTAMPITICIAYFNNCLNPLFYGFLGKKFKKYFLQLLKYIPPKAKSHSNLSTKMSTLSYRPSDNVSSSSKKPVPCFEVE
In short: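 Aortic rings held at 2 g resting tension and equilibrated 60 min with repeated washing in Krebs bicarbonate solution. Responsiveness was checked with AngII, then a control cumulative AngII concentration–contractile response curve was run. After washout, test substance was incubated 30 min and a second AngII curve obtained.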

Rattus norvegicus [2] = assay: Antihypertensive activity in iv dosed pithed rat model assessed as inhibition of angiotensin 2-induced pressor response by gould pressure transducer-coupled grass polygraphy; type: functional
In short: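 Pithed rats had blood pressure recorded by an arterial catheter to a pressure transducer/polygraph. After about 60 min of stabilization, AngII (100 ng/kg iv) was given three times at 15 min intervals to set a basal pressor response. Compound was then given iv, followed by AngII 100 ng/kg iv. ED50 for 50% inhibition of maximal pressor response came from the dose–pressure curve.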

Rattus norvegicus [3] = species on record: Rattus norvegicus; assay: Displacement of [125I]angiotensin 2 from angiotensin 2 receptor type 1 in Sprague-Dawley rat adrenal cortex membranes at 10 uM after 60 mins by gamma counting; type: cell membranes; settings: Membrane
[4] = Displacement of [125I]angiotensin 2 from angiotensin 2 receptor type 1 in Sprague-Dawley rat adrenal cortex membranes after 60 mins by gamma counting; type: cell membranes, Membrane
In short: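 Adrenal cortex membranes came from male Sprague–Dawley rats (200–250 g); the pellet was taken by differential centrifugation up to 100,000 g. Membranes (60–70 µg protein/assay) were suspended in 50 mM Tris–HCl, 10 mM MgCl2, 0.25% BSA, pH 7.4, with [125I]AngII (0.05 nM) and test compound (3×10^-12 to 10^-6 M, DMSO). Incubation ran 60 min at 25 °C and ended by GF/B filtration. IC50 is 50% inhibition of binding.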

Rattus norvegicus [5] = assay: Ratio of losartan ED50 to compound ED50 for antihypertensive activity in iv dosed pithed rat model assessed as inhibition of angiotensin 2-induced pressor response; type: functional
Rattus norvegicus [6] = assay: Antihypertensive activity in conscious spontaneously hypertensive rat assessed as decrease in mean arterial blood pressure at 10 mg/kg, po up to 24 hrs; type: functional, organism-based; parameters: dose 10 mg/kg; settings: Artery
In short: (§1)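 SHRs were acclimatized 10 weeks, then habituated for 7 days to 37 °C chamber prewarming for 10 min, restraint and a tail cuff with pulse sensor. After stabilization, 10 mg/kg was given orally.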

Rattus norvegicus [7] = assay: Antihypertensive activity in furosemide treated rat high-renin model assessed as decrease in mean arterial pressure at 10 mg/kg, po up to 8 hrs; type: functional, organism-based; parameters: dose 10 mg/kg; settings: Artery
In short: (§2)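 Furosemide 10 mg/kg sc was given 20 and 2 h before the experiment, with food and water withdrawn for 24 h. Mean arterial pressure and heart rate were recorded by polygraph. After about 60 min of stabilization, 10 mg/kg was given orally. Readings were taken at 20, 40 and 60 min, then every 30 min to 8 h.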

[8] = target: T2, Type-1 angiotensin II receptor (Oryctolagus cuniculus) (UniProt P34976); assay: Antagonist activity at angiotensin 2 receptor type 1 in New Zealand White rabbit descending thoracic aorta rings assessed as inhibition of noradrenaline-induced contraction preincubated for 30 mins prior noradrenaline challenge; type: functional, tissue-based
T2 sequence (whole entry): T1 sequence (P34976 whole entry)

Rattus norvegicus [9] = assay: Antihypertensive activity in conscious spontaneously hypertensive rat assessed as decrease in mean arterial blood pressure at 10 mg/kg, po up to 5 hrs; type: functional, organism-based; parameters: dose 10 mg/kg; settings: Artery; in short: as §1
[10] = target: T2, Type-1 angiotensin II receptor (Oryctolagus cuniculus); assay: Antagonist activity at angiotensin 2 receptor type 1 in New Zealand White rabbit descending thoracic aorta rings assessed as inhibition of KCl-induced contraction preincubated for 30 mins prior KCl challenge; type: functional, tissue-based
[11] = target: T2, Type-1 angiotensin II receptor (Oryctolagus cuniculus); assay: Ratio of losartan IC50 to compound IC50 for antagonist activity at angiotensin 2 receptor type 1 in New Zealand White rabbit descending thoracic aorta rings; type: functional, tissue-based
Rattus norvegicus [12] = species on record: Rattus norvegicus; assay: Ratio of losartan IC50 to compound IC50 for displacement of [125I]angiotensin 2 from angiotensin 2 receptor type 1 in Sprague-Dawley rat adrenal cortex membranes; type: cell membranes; settings: Membrane
[13] = Apparent oral clearance in Sprague-Dawley rat at 3 mg/kg; type: ADME, organism-based; parameters: dose 3 mg/kg, route oral; settings: in vivo
In short: (§3)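 Male Sprague–Dawley rats (n = 7) given a single oral dose of 3 mg/kg. AUC, Cmax, Tmax, t1/2, Cl/F and Vss/F were derived from plasma profiles and reported as mean ± S.D.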

[14] = AUC in Sprague-Dawley rat at 3 mg/kg, po; type: ADME, organism-based; parameters: dose 3 mg/kg, route oral; settings: plasma; in short: as §3
[15] = Oral steady-state volume of distribution in Sprague-Dawley rat at 3 mg/kg; type: ADME, organism-based; parameters: dose 3 mg/kg; settings: in vivo, read-out: Vss/F; in short: as §3
Rattus norvegicus [16] = assay: Antihypertensive activity in conscious spontaneously hypertensive rat assessed as decrease in mean arterial blood pressure at 10 mg/kg, po at 5 hrs post dose; type: functional, Artery; parameters: scale not given: the % may be the effect or the level left; in short: as §1
[17] = Toxicity in po dosed mouse assessed maximum tolerated dose; type: organism-based; settings: in vivo
In short: (§4)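 Maximum tolerated dose from a single oral administration.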

[18] = Half life in Sprague-Dawley rat at 3 mg/kg, po; type: ADME, organism-based; parameters: dose 3 mg/kg, route oral; settings: in vivo; in short: as §3
Rattus norvegicus [19] = assay: Drug excretion in Sprague-Dawley rat at 3 mg/kg, po; type: ADME, organism-based; parameters: dose 3 mg/kg, route oral; settings: in vivo
[20] = Toxicity in po dosed rat assessed maximum tolerated dose; type: organism-based; settings: in vivo; in short: as §4
Rattus norvegicus [21] = assay: Effect on basal heart rate in furosemide treated rat high-renin model at 10 mg/kg, po up to 8 hrs; type: ADME, organism-based; parameters: dose 10 mg/kg, route oral; settings: in vivo; in short: as §2
[22] = Cmax in Sprague-Dawley rat at 3 mg/kg, po; type: ADME, organism-based; parameters: dose 3 mg/kg, route oral; settings: in vivo; in short: as §3
[23] = Tmax in Sprague-Dawley rat at 3 mg/kg, po; type: ADME, organism-based; parameters: dose 3 mg/kg, route oral; settings: in vivo; in short: as §3

Row | Structure (SMILES) | IC50 [1] [nM] | ED50 (Rattus norvegicus [2]) [mg/kg] | IC50 [4] [nM] | other results
1 | CCCCc1nc(C)c(CC(=O)N2CCCC2)c(=O)n1Cc1ccc(-c2ccccc2-c2nnn[nH]2)cc1 | 1.58 | 0.056 | 59.2 | inhibition (Rattus norvegicus [3]): 76.7%
2 | CCCc1nc(C)c(CC(=O)N(CC)CC)c(=O)n1Cc1ccc(-c2ccccc2-c2nnn[nH]2)cc1 | 4.69 | – | – | –
3 | CCCCc1nc(C)c(CC(=O)N2CCOCC2)c(=O)n1Cc1ccc(-c2ccccc2-c2nnn[nH]2)cc1 | – | 0.018 | 23 | Ratio ED50 (Rattus norvegicus [5]): 19
4 | CCCCc1nc(C)c(CC(=O)N2CCC[C@H]2C(N)=O)c(=O)n1Cc1ccc(-c2ccccc2-c2nnn[nH]2)cc1 | – | 0.023 | 17 | –
5 | CCCCc1nc(Cl)c(CO)n1Cc1ccc(-c2ccccc2-c2nnn[nH]2)cc1 [LOSARTAN] | – | 0.336 | 80 | –
6 | CCCCc1nc(C)c(CCC(=O)N2CC(C)OC(C)C2)c(=O)n1Cc1ccc(-c2ccccc2-c2nnn[nH]2)cc1 (stereo unspecified) | 13.1 | 0.228 | 72.6 | –
7 | CCCCc1nc(C)c(CCC(=O)OCC)c(=O)n1Cc1ccc(-c2ccccc2-c2nnn[nH]2)cc1 | 2.51 | 0.066 | 131 | –
8 | CCCCc1nc(C)c(CC(=O)N2CCSCC2)c(=O)n1Cc1ccc(-c2ccccc2-c2nnn[nH]2)cc1 | – | 0.038 | 9 | –
9 | CCCCc1nc(C)c(CC(=O)N2CCCCC2)c(=O)n1Cc1ccc(-c2ccccc2-c2nnn[nH]2)cc1 | – | 0.063 | 63.3 | inhibition (Rattus norvegicus [3]): 71.7%
10 | CCCCc1nc(C)c(CC(=O)N(CC)CC)c(=O)n1Cc1ccc(-c2ccccc2-c2nnn[nH]2)cc1 | 30.8 | 0.089 | – | –
11 | CCCCc1nc(C)c(CC(=S)N(C)C)c(=O)n1Cc1ccc(-c2ccccc2-c2nnn[nH]2)cc1 [listing 1 of 2 here] | – | – | – | Activity (Rattus norvegicus [6]): Active; Activity (Rattus norvegicus [7]): Active; inhibition [8]: inactive; Activity (Rattus norvegicus [9]): Active; inhibition [10]: inactive; Ratio IC50 [11]: 145; Ratio IC50 (Rattus norvegicus [12]): 615
12 | CCCCc1nc(C)c(CCC(=O)N2CCSCC2)c(=O)n1Cc1ccc(-c2ccccc2-c2nnn[nH]2)cc1 | – | 0.204 | 28 | –
13 | CCCCc1nc(C)c(CC(=O)N(C)C)c(=O)n1Cc1ccc(-c2ccccc2-c2nnn[nH]2)cc1 | – | 0.018 | – | Ratio ED50 (Rattus norvegicus [5]): 19; inhibition (Rattus norvegicus [3]): 71.7%
14 | CCCCc1nc(C)c(CCC(=O)O)c(=O)n1Cc1ccc(-c2ccccc2-c2nnn[nH]2)cc1 | – | 0.094 | 306 | inhibition (Rattus norvegicus [3]): 27.9%
15 | CCCCc1nc(C)c(CCC(=O)N2CCC[C@H]2C(=O)OC)c(=O)n1Cc1ccc(-c2ccccc2-c2nnn[nH]2)cc1 | – | 0.063 | 58.5 | –
16 | CCCCc1nc(C)c(CC(=S)N(C)C)c(=O)n1Cc1ccc(-c2ccccc2-c2nnn[n-]2)cc1.O.O.O.[K+] | – | – | – | CL/F [13]: 84 mL/min/kg; AUC [14]: 678 ng·h/mL; Vd/F [15]: 37.3 L/kg; Activity (Rattus norvegicus [16]): 75%; MTD [17]: > 2000 mg/kg; half-life [18]: 318 min; Ae (Rattus norvegicus [19]): Active; MTD [20]: > 2000 mg/kg; Activity (Rattus norvegicus [21]): Non-toxic; Cmax [22]: 242 ng/mL; Tmax [23]: 6 min
17 | CCCCc1nc(C)c(CCC(=O)N2CCOCC2)c(=O)n1Cc1ccc(-c2ccccc2-c2nnn[nH]2)cc1 | – | 0.143 | 60 | –
18 | CCCCc1nc(C)c(CC(=O)N2CC(C)OC(C)C2)c(=O)n1Cc1ccc(-c2ccccc2-c2nnn[nH]2)cc1 (stereo unspecified) | 1.03 | 0.029 | 24 | –
19 | CCCCc1nc(C)c(CC(=S)N(C)C)c(=O)n1Cc1ccc(-c2ccccc2-c2nnn[nH]2)cc1 [listing 2 of 2 here] | 0.42 | 0.018 | 0.13 | Ratio ED50 (Rattus norvegicus [5]): 19
20 | CCCc1nc(C)c(CC(=O)O)c(=O)n1Cc1ccc(-c2ccccc2-c2nnn[nH]2)cc1 | 27.1 | – | – | –
21 | CCCCc1nc(C)c(CC(=O)N2CCN(C)CC2)c(=O)n1Cc1ccc(-c2ccccc2-c2nnn[nH]2)cc1 | – | – | 19 | –
22 | CCCCc1nc(C)c(CC(=O)OCC)c(=O)n1Cc1ccc(-c2ccccc2-c2nnn[nH]2)cc1 | – | 0.108 | 66.2 | –
23 | CCCCc1nc(C)c(CC(=O)O)c(=O)n1Cc1ccc(-c2ccccc2-c2nnn[nH]2)cc1 | – | 0.13 | 431 | inhibition (Rattus norvegicus [3]): 3.65%
24 | CCCCc1nc(C)c(CC(=S)N2CCCCCC2)c(=O)n1Cc1ccc(-c2ccccc2-c2nnn[nH]2)cc1 | 6.11 | 0.034 | 8.04 | –
25 | CCCCc1nc(C)c(CCC(=O)N2CCCC2)c(=O)n1Cc1ccc(-c2ccccc2-c2nnn[nH]2)cc1 | – | 0.206 | 70.5 | –
26 | CCCCc1nc(C)c(CC(=O)N2CCC[C@H]2C(=O)OC)c(=O)n1Cc1ccc(-c2ccccc2-c2nnn[nH]2)cc1 | – | 0.043 | 59.3 | –
27 | CCCCc1nc(C)c(CC(=S)N(CC)CC)c(=O)n1Cc1ccc(-c2ccccc2-c2nnn[nH]2)cc1 | 1.31 | 0.023 | 6.27 | –
28 | CCCCc1nc(C)c(CCC(=O)N2CCCCC2)c(=O)n1Cc1ccc(-c2ccccc2-c2nnn[nH]2)cc1 | – | 0.164 | 64.7 | –

Source: ChEMBL document CHEMBL1949566 (Bioorg Med Chem Lett, 2012)
